Seven molecules from ChEMBL document CHEMBL2021852 (ACS Med Chem Lett, 2011) can be followed below.

Data set [1] concerns the target T1, Renin (Homo sapiens, UniProt P00797).
T1 sequence (P00797 whole entry): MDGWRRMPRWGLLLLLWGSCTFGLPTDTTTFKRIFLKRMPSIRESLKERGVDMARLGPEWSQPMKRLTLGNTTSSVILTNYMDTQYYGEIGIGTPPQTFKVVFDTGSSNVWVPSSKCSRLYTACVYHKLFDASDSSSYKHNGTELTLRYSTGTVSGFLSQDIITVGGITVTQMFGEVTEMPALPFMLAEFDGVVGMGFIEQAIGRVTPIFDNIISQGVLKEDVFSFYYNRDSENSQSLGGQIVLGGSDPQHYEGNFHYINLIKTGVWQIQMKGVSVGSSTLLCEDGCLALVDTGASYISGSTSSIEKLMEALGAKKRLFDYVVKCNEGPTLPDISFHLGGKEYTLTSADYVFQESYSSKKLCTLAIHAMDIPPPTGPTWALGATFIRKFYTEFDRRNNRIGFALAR
Nature of the data set: Inhibition of human recombinant renin using DABCYL-gamma-Abu-Ile-His-Pro-Phe-His-Leu-Val-Ile-His-Thr-EDANS as substrate for 60 mins by fluorimetry. In a few lines:
(§1)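 Purified recombinant human renin measured in buffer; each value is the average of at least two replicates.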

Data set [2] addresses T1, Renin. Put plainly: Inhibition of human recombinant renin using H-Asp-Arg-Val-Tyr-Ile-His-Pro-Phe-His-Leu-Val-Ile-His-Asn-OH as substrate assessed as formation of angiotensin1 product after 2 hrs by competive radioimmunoassay. The gist of the method: as §1
For a further data set, the target named is Cytochrome P450 3A4 (Homo sapiens, UniProt P08684). Nature of the data set: Inhibition of CYP3A4 using testosterone as substrate in human liver microsome for 20 mins by HPLC analysis. Format: ADME, microsomes. In a few lines:
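CYP3A4 inhibition measured in human liver microsomes; IC50 is the average of at least two replicates.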
On the technique in general: Microsomes from liver hold many membrane-bound enzymes, among them those of drug oxidation.

The target of data set [3] is T1, Renin. Nature of the data set: Inhibition of renin in human plasma assessed as formation of angiotensin1 product after 90 mins by competitive radioimmunoassay. The gist of the method: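 IC50 for renin inhibition determined in the presence of human plasma; each value is the average of at least two replicates.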
Data set [4] in a line: Half life in rat at […], iv. Particulars: in vivo. Format: ADME, organism-based. Details: dose 1.5 mg/kg, route intravenous.
Data set [5] in a line: Oral bioavailability in rat at 8.2 mg/kg. Particulars: in vivo. Format: ADME, organism-based. In a few lines:
(§2)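 Compounds were dosed as fumarate salts in separate intravenous and oral arms. Oral AUC(0–t), IV half-life, IV clearance, Vss and oral bioavailability (F) were derived from the plasma levels.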

Data set [6] in a line: Oral bioavailability in cynomolgus monkey at 2 mg/kg. Format: ADME, organism-based, Macaca fascicularis. Particulars: in vivo. The gist of the method:
as §2

The nature of data set [7]: AUC (0 to t) in cynomolgus monkey at 2 mg/kg, po. Format: ADME, organism-based, Macaca fascicularis. More on the design: dose 2 mg/kg, route oral. Particulars: plasma. The gist of the method:
as §2

Data set [8] can be described thus: Volume of distribution at steady state in rat at […], iv and 8.2 mg/kg, po. Format: ADME, organism-based. The note with it: in vivo, read-out: Vdss.
Data set [9] in a line: Half life in cynomolgus monkey at 1 mg/kg, iv. More on the design: dose 1 mg/kg, route intravenous. Format: ADME, organism-based, Macaca fascicularis. Particulars: in vivo. In a few lines: as §2
A short description of data set [10]: Volume of distribution at steady state in cynomolgus monkey at 1 mg/kg, iv and 2 mg/kg, po. Format: ADME, organism-based, Macaca fascicularis. Particulars: in vivo, read-out: Vdss. The gist of the method: as §2
The nature of data set [11]: Clearance in rat at […], iv. Format: ADME, organism-based. Details: dose 1.5 mg/kg, route intravenous. The note with it: in vivo.
Data set [12] can be described thus: Clearance in cynomolgus monkey at 1 mg/kg, iv. Format: ADME, organism-based, Macaca fascicularis. More on the design: dose 1 mg/kg, route intravenous. Particulars: in vivo. The gist of the method:
as §2

Data set [13] in a line: AUC (0 to t) in rat at 8.2 mg/kg, po. Format: ADME, organism-based. More on the design: dose 8.2 mg/kg, route oral. The note with it: plasma. The gist of the method:
as §2

A short description of data set [14]: Fraction unbound in dog plasma. Format: ADME, cell-free, Canis lupus familiaris.
Data set [15] in a line: Fraction unbound in cynomolgus monkey plasma. Format: ADME, cell-free, Macaca fascicularis.
Data set [16] concerns Salmonella typhimurium. Put plainly: Mutagenicity against Salmonella typhimurium in the absence of S9-mix. Format: toxicity, organism-based. The note with it: salmonella enterica subsp. enterica serovar typhimurium.
The subject of data set [17] is L5178Y. Put plainly: Genotoxicity against TK-positive mouse L5178Y cells. Format: toxicity, cell-based.
Data set [18] relates to L5178Y. Nature of the data set: Genotoxicity against TK-negative mouse L5178Y cells. Format: toxicity, cell-based.
The subject of data set [19] is Salmonella typhimurium. Nature of the data set: Mutagenicity against Salmonella typhimurium in the presence of S9-mix. Format: toxicity, organism-based. Particulars: salmonella enterica subsp. enterica serovar typhimurium.
Data set [20] can be described thus: AUC (0 to t) in cynomolgus monkey at 1 mg/kg, po. Format: ADME, organism-based, Macaca fascicularis. The note with it: plasma. More on the design: dose 1 mg/kg, route oral. The gist of the method: as §2
The nature of data set [21]: Volume of distribution at steady state in cynomolgus monkey at 1 mg/kg, iv and 1 mg/kg, po. Format: ADME, organism-based, Macaca fascicularis. Particulars: in vivo, read-out: Vdss. The gist of the method: as §2
Data set [22] in a line: Oral bioavailability in cynomolgus monkey at 1 mg/kg. Format: ADME, organism-based, Macaca fascicularis. The note with it: in vivo. In a few lines:
as §2

Data set [23] is described as follows: Volume of distribution at steady state in rat at 1.6 mg/kg, iv and 8 mg/kg, po. Particulars: in vivo, read-out: Vdss. Format: ADME, organism-based. The gist of the method: as §2
Data set [24] can be described thus: AUC (0 to t) in rat at 8 mg/kg, po. Particulars: plasma. Format: ADME, organism-based. Details: dose 8 mg/kg, route oral. In a few lines:
as §2

Data set [25] can be described thus: Clearance in rat at 1.6 mg/kg, iv. Format: ADME, organism-based. More on the design: dose 1.6 mg/kg, route intravenous. The note with it: in vivo. The gist of the method:
as §2

A short description of data set [26]: Half life in rat at 1.6 mg/kg, iv. Format: ADME, organism-based. More on the design: dose 1.6 mg/kg, route intravenous. Particulars: in vivo. In a few lines: as §2
A short description of data set [27]: Oral bioavailability in rat at 8 mg/kg. Format: ADME, organism-based. The note with it: in vivo. The gist of the method:
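Rats given compound as the fumarate salt, intravenously and by mouth in separate arms. Oral AUC(0–t), IV half-life, IV clearance, Vss and F were tabulated. The oral dose was 8.0 mg/kg, paired with an IV dose of 1.6 mg/kg.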

Cytochrome P450 3A4, sequence (P08684 whole entry): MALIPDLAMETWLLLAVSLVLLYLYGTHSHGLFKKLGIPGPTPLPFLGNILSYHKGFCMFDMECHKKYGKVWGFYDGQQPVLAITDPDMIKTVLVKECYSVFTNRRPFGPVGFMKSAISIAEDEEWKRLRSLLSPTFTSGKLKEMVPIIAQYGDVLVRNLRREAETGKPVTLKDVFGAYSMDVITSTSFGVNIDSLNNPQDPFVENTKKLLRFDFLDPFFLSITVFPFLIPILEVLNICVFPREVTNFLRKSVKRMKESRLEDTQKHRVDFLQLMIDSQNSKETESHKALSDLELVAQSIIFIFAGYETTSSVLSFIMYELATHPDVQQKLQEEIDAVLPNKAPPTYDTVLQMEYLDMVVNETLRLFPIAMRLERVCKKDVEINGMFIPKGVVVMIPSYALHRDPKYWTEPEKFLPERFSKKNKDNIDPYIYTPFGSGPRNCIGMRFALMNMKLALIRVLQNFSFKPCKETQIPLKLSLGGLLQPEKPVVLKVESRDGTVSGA

Consider `COCCCC[C@@](O)(c1cccc(Cl)c1F)[C@@H]1CCCN(C(=O)NC[C@@H](N)CC2CCCCC2)C1`, for which the IC50 – broadly, the concentration needed to halve the response being measured – is 2.2 nM at Renin [1], 0.27 nM at Renin [2], 2910 nM on Cytochrome P450 3A4 and 69 nM on Renin [3].

For `CNC[C@H](CC1CCCCC1)NC(=O)N1CCC[C@@H]([C@@H](OCCNC(=O)OC)c2cccc(Cl)c2)C1`, inhibition against Cytochrome P450 3A4 was half-maximal at 4600 nM (IC50).

Regarding `CNC[C@H](C[C@H]1CCCOC1)NC(=O)N1CCC[C@@H]([C@@H](OCCNC(=O)OC)c2cccc(Cl)c2)C1.O=C(O)/C=C/C(=O)O`, the half-life (in general, how long it takes for the measured level to halve) was 18.3 h in data set [4] and 14 h in data set [9]. Further, the bioavailability (commonly dose-corrected exposure relative to a reference, in per cent) was 7.5% in data set [5] and 5.3% in data set [6]. The AUC(0-t) (in general, the area under the concentration-time curve up to a stated or last time point) was 172 ng·h/mL in [7] and 167 ng·h/mL in data set [13]. For the same molecule, the Vd in [8] turned out to be 39 L/kg; in data set [10] it was 5 L/kg. Moreover, the clearance (commonly a measure of how efficiently the substance is removed, as volume per time) in data set [11] is 48 mL/min/kg; in data set [12], 9.5 mL/min/kg.

In the case of `CNC[C@H](C[C@@H]1CCCOC1)NC(=O)N1CCC[C@@H]([C@@H](OCCNC(=O)OC)c2cccc(Cl)c2)C1`, the figures for the IC50 at Renin [1], at Renin [2] and at Renin [3] were 5.5 nM, 2.7 nM and 4.5 nM, respectively.

In the case of `CNC[C@H](C[C@H]1CCCOC1)NC(=O)N1CCC[C@@H]([C@@H](OCCNC(=O)OC)c2cccc(Cl)c2)C1`, the IC50 at Renin [1] is 0.56 nM; at Renin [2] it was 0.42 nM; against Cytochrome P450 3A4, 28000 nM; at Renin [3], 0.48 nM.

As for `CN[C@H](CNC(=O)N1CCC[C@@H]([C@@H](OCCNC(=O)OC)c2cccc(Cl)c2)C1)C[C@H]1CCCOC1` [VTP-27999], the fraction unbound – broadly, the share of the substance not bound to proteins or other matrix – was 0.22 in data set [14] and 0.29 in data set [15]. The Activity result in the data set on Salmonella typhimurium [16], in the data set with L5178Y [17], in the data set with L5178Y [18] and in the data set on Salmonella typhimurium [19] was “Non-toxic” throughout. For the same molecule, the IC50 at Renin [1] came out at 0.47 nM; at Renin [2], 0.3 nM; on Renin [3] it was 1.1 nM.

Take `CNC[C@H](CC1CCCCC1)NC(=O)N1CCC[C@@H]([C@@H](OCCNC(=O)OC)c2cccc(Cl)c2)C1.O=C(O)/C=C/C(=O)O`: the AUC(0-t) stood at 130 ng·h/mL in data set [20] and 301 ng·h/mL in [24]. In addition, the figures for the Vd in [21] and in data set [23] were 9.8 L/kg and 19 L/kg, respectively. The figures for the bioavailability in data set [22] and in [27] were 9.9% and 9.4%, respectively. Also, the clearance in [25] came out at 36 mL/min/kg. Moreover, the half-life was 23.3 h in data set [9] and 16.2 h in data set [26].
